# Source: PubChem (The Scripps Research Institute Molecular Screening Center)
# This is a sample that favours compounds with a hit; in the whole collection about 1.8% have one here.
# CHRM4 antagonist = antagonists of human muscarinic M4 receptor (CHRM4) | P08173 | CHO-hM4 cells, ACh EC80, Fluo-8 calcium fluorescence | inhibition, % at 3 µM | 360,000 tested, 0.73% active;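 active = inhibition above its plate's cutoff, the mean inhibition of sample wells plus 3 SD, cut at about 27% in these data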;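 also: 0% = acetylcholine EC80 with DMSO and 100% = DMSO without agonist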
# CHRM5 PAM = CHRM5 positive allosteric modulation. activation, % at 3 µM. CHO-K1 hM5, Fluo-8 calcium, ACh EC20 PAM; 0% = ACh EC20, 100% = ACh EC100. 360,000 tested, 0.3% active. P08912;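 active = activation above the run cutoff, the mean activation of all test compounds plus 3 SD, cut at about 18% in these data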
#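 System: CHO-K1 hM5 cells. Reagent: acetylcholine, EC20 level. Compound dosing: single dose, 3 µM nominal final test concentration. Timing: Post-acetylcholine fluorescence recording 140 s. Detection: Fluo-8 calcium fluorescence. Read-out: % activation, ACh-normalized. Benchmarks: ACh EC20 and EC100 wells. Repeats: singlicate, one well per test compound.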
# CHRM5 agonist = CHRM5 agonism in calcium assay; CHO-K1 hM5 cells, Fluo-8 calcium fluorescence; 0% DMSO wells, 100% maximal acetylcholine response; activation, % at 3 µM; 360,000 tested, 0.19% active; AID 624037;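 active = activation above the run's mean over test compounds plus 3 SD, cut at about 23% in these data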;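 also: signal is peak over basal fluorescence ratio across the kinetic read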
# CHRM5 antagonist = CHRM5 antagonism in calcium assay; inhibition, % at 3 µM; 360,000 tested, 0.59% active; P08912; CHO-hM5 cells, Fluo-8 calcium fluorescence, ACh EC80;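 active = inhibition above a per-plate cutoff, the mean of that plate's test compounds plus 3 SD, cut at about 27% in these data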;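 also: 0% = acetylcholine EC80 with DMSO and 100% = DMSO without agonist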
# CHRM4 agonist = CHRM4 agonism in calcium assay; activation, % at 3 µM; P08173; AID 624127; CHO-K1 hM4/Gqi5, Fluo-8 calcium fluorescence; vehicle 0%, full acetylcholine response 100%; 360,000 tested, 0.14% active;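 active = activation above the run mean over all test wells plus 3 SD, cut at about 32% in these data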;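 also: peak over basal fluorescence ratio per well then scaled between controls; 0% = DMSO wells and 100% = acetylcholine at EC100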
# CHRM4 PAM = positive allosteric modulators of human muscarinic M4 receptor; P08173; CHO-K1 hM4/Gqi5, Fluo-8 calcium fluorescence, ACh EC20; 0% = ACh EC20, 100% = maximal ACh; activation, % at 3 µM; 360,000 tested, 0.4% active; AID 624126;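 active = activation above its plate's cutoff, the mean activation of sample wells plus 3 SD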
# An asterisk follows results filed as active; ! = a repeat was not active.
SMILES,CHRM4 antagonist,CHRM5 PAM,CHRM5 agonist,CHRM5 antagonist,CHRM4 agonist,CHRM4 PAM
CC1CCCN(S(=O)(=O)c2ccc(Br)s2)C1 (stereo unspecified),3.9,1.3,-6.1,-5.1,-0.7,-1.3
CCN(C(=O)COC(=O)C1CCC(C(C)(C)C)CC1)c1c(N)n(Cc2ccccc2)c(=O)[nH]c1=O (stereo unspecified),-11.2,4.8,2.5,8.4,1.8,14.9
O=C1/C(=C\c2ccc(C(F)(F)F)cc2)CSc2sccc21,-11.6,1.2,-3.0,0.0,-0.9,5.8
OC(CCN1CCC2CCC(C2)C1)c1ccc(Br)cc1 (stereo unspecified),37.1*,-12.5,-11.3,3.9,-1.0,-13.4
Cc1cc(O)c(-c2cc(O)c(C)cc2O)cc1O,27.7*,-4.6,0.3,5.0,2.1,-6.7
CC(=O)Nc1c(O)nc(SCC(=O)Nc2ccc(C(C)=O)cc2)[nH]c1=O,3.5,2.5,4.3,1.0,1.8,-0.3
Cc1ccc(Cn2nnc3c(=O)[nH]c(C4CCN(S(=O)(=O)c5ccc(S(=O)(=O)NC6CC6)cc5)CC4)nc32)cc1,11.5,1.5,-5.8,1.4,0.9,-10.3
C[N+](C)(C)CC(=O)N/N=C/c1c2ccccc2cc2ccccc12,1.1,-12.0,32.0*,18.6,0.3,0.6
O=C(C1CC1)N1CCc2sccc2C1c1ccc(Cl)cc1 (stereo unspecified),7.7,-1.5,-8.2,-0.2,-1.9,-8.6
FC(F)Sc1ccc(NC(=S)NCC2CCCCC2)cc1,12.2,-17.1,1.3,39.8*,6.9,-24.2
CCCn1cnnc1CNC(=O)[C@H]1O[C@@H](n2ccc(N)nc2=O)[C@H](O)[C@@H]1O,1.0,1.9,1.3,-9.4,-0.2,1.6
CCC1([N+](=O)[O-])COC(c2ccc(Cl)cc2)OC1 (stereo unspecified),-9.9,8.6,-2.2,2.2,1.6,27.0*
CN1CCN(C(=O)CCN2C(=O)c3ccccc3C2=O)CC1,2.2,1.6,2.7,5.6,0.1,4.5
CCc1nc2ccccc2c(C(=O)OCC(=O)Nc2cccc(S(=O)(=O)N3CCOCC3)c2)c1C,30.2*,-17.5,3.6,10.8,11.5,-19.0
Cc1cc(C)c(-c2c(O)c3cccc4c3n(c2=O)CCC4)c(C)c1,0.2,-0.8,-5.9,-0.9,-0.3,-3.4
CCCC1C(=O)Nc2ccccc2N1C(=O)c1cccc(C)c1 (stereo unspecified),45.0*,-21.4,-10.2,29.1*,1.5,-17.9
CC(=O)NC(=O)NC1OC(=O)C(Cl)=C1Cl (stereo unspecified),-14.6,-0.5,-3.2,0.9,1.1,16.5*
CCCCNc1c(-c2ccc(OC)c(SC(C)CC)c2)nc2cc(C)ccn12 (stereo unspecified),30.6*!,-22.3,-4.2,8.1,11.8,-11.2
Nc1nc(-c2ccc3c(c2)CCCC3)cs1,-15.3,19.8*,-1.8,9.7,-1.8,11.9
FC(F)C(F)(F)c1cc(-c2ccc(Cl)cc2)n[nH]1,28.5*,-9.5,17.3,9.0,9.2,-12.5
Clc1cccc2sc(N3CCCC3)nc12,-3.4,-1.0,-2.3,-1.4,0.4,3.2
O=C(CCNS(=O)(=O)c1ccc(Br)cc1)NCC(c1cccs1)N1CCOCC1 (stereo unspecified),-8.6,-3.0,0.1,-4.8,0.4,3.1
CCN(C(=O)c1ccc(NC(C)=O)cc1)c1ccccc1,-18.9,-1.1,2.0,-6.2,0.5,19.1*
CCNC(C(=O)c1c[nH]c2c(CC)cccc12)c1ccccc1 (stereo unspecified),13.9,-5.3,-1.6,19.4,4.9,-1.7
CC(=O)OCC(=O)C1(O)CCC2C3CCC4=CC(=O)C=CC4(C)C3C(O)CC21C (stereo unspecified),5.8,3.1,4.1,-4.4,1.0,0.8
O=C(Nc1ccccc1)Nc1ccccc1NS(=O)(=O)c1cccs1,-17.2,-15.1,8.0,3.4,12.8,-6.0
COc1ccc(S(=O)(=O)Nc2cc(C)on2)cc1,-10.9,1.7,-4.0,0.0,0.7,11.7
